In ChEMBL document CHEMBL1125354, “Analogs of CCK incorporating conformationally constrained replacements for Asp32” (J Med Chem, 1992):
*1 amine or outer side, *2 acyl side, *3 side chain or, on linkers, in order; H or OH if unused. Where a SMILES comes first, the peptide text is derived from it. Side-chain parts run from the residue outwards. [ ]: non-standard residue; d: D form. The star is where a group is joined. ξ: configuration not given here. Thz(5,5-Me2) = CC1(C)SCN[C@@H]1C(=O)O; NMeF = CN[C@@H](Cc1ccccc1)C(=O)O; NH(2-Me-phenyl) = Cc1ccccc1N*; ξF = NC(Cc1ccccc1)C(=O)O; Boc = CC(C)(C)OC(=O)*; CO = O=C([*:1])[*:2]

Tests used:
[1] = target: T1, Gastrin/cholecystokinin type B receptor (Bos taurus, UniProt P79266); experiment: Concentration inhibiting [3H]propionyl-CCK-8 binding to cholecystokinin type B receptor of bovine striatum.; assay type: tissue-based
T1 sequence (P79266 whole entry): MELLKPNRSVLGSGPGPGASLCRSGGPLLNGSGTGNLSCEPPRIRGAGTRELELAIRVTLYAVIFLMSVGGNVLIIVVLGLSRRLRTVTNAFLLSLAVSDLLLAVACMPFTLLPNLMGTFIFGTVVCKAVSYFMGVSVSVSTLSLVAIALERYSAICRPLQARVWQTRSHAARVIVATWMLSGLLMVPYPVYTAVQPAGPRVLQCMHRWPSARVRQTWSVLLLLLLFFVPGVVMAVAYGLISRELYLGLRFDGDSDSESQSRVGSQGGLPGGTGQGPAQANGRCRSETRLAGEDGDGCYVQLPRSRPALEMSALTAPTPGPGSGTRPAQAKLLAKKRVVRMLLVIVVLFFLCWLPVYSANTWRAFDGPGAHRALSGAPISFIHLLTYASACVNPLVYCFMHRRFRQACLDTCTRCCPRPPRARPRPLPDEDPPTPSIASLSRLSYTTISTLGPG
Method in brief: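 CCK-B binding used solubilized bovine striatal membranes and [3H]propanoyl-CCK-8 displacement. Nonspecific binding was taken with 1 μM native CCK-8 and subtracted. IC50, the concentration giving 50% inhibition of total specific binding, was obtained by log-probit analysis. Actives were confirmed in duplicate experiments.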

[2] = target: T2, Cholecystokinin receptor type A (Rattus norvegicus, UniProt P30551); experiment: Concentration inhibiting [3H]propionyl-CCK-8 binding to cholecystokinin type A receptor of rat pancreatic membranes.
T2 sequence (P30551 whole entry): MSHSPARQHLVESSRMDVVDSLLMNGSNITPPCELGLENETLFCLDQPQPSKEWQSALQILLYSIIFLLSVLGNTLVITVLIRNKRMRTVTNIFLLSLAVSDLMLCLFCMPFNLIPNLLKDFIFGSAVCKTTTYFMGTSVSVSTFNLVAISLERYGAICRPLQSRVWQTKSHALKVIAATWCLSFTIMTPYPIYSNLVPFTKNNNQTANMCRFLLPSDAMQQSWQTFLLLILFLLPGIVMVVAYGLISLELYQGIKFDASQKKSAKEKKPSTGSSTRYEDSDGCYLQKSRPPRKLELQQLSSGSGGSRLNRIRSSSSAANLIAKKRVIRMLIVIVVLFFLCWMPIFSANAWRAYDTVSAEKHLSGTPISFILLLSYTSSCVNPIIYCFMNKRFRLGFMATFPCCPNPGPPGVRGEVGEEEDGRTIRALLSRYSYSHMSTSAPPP
Method in brief: (§1)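 Solubilized membranes from fresh pancreas of fasted rats (CCK-A). Competition against [3H]propanoyl-CCK-8. Nonspecific binding defined with 1 μM native CCK-8 and subtracted. IC50 is the concentration inhibiting 50% of total specific binding, from log-probit analysis. Actives confirmed in duplicate experiments.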

Rattus norvegicus [3] = experiment: Suppression of food intake in rats when administered intraperitoneally; assay type: functional
Method in brief: (§2)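 Male Sprague–Dawley rats (200–250 g), meal-fed. "1-2-1": trained 4–5 days on two 1-h meals 2 h apart; ip dosing 15 min before first meal, n=5–6. "Overnight fasted": n=5–7, ip vehicle or drug, food offered 1 h. Intake as % of saline control over first hour; t-test vs control; ED50 by log-probit.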

Rattus norvegicus [4] = experiment: Dose required to inhibit the food intake by 50% in rats at a dose of 320 ug/kg ip; assay type: functional; method in brief: as §2
[5] = target: T2, Cholecystokinin receptor type A; experiment: Inhibitory activity against cholecystokinin type A receptor from rat pancreas binding assay; method in brief: as §1
Rattus norvegicus [6] = experiment: Dose required to inhibit the food intake by 50% in rats after intraperitoneal administration; assay type: functional; settings: ip; method in brief: as §2

| IC50 [1] | IC50 [2] | IC50 [5] | Compound | ED50 (Rattus norvegicus [4]) | other results |
| --- | --- | --- | --- | --- | --- |
| 6160 nM | 314 nM |  | CSCC[C@H](NC(=O)[C@H](Cc1ccc(OS(=O)(=O)O)cc1)NC(C)=O)C(=O)NCC(=O)N[C@@H](Cc1c[nH]c2ccccc12)C(=O)N[C@@H](CCSC)C(=O)N1CSC(C)(C)[C@@H]1C(=O)N[C@@H](Cc1ccccc1)C(N)=O [listing 1 of 2 here] |  |  |
|  |  |  | CSCC[C@H](NC(=O)[C@H](Cc1ccc(OS(=O)(=O)O)cc1)NC(C)=O)C(=O)NCC(=O)N[C@@H](Cc1c[nH]c2ccccc12)C(=O)N[C@@H](CCSC)C(=O)N1CSC(C)(C)[C@@H]1C(=O)N[C@@H](Cc1ccccc1)C(N)=O [listing 2 of 2 here] | > 0.32 mg/kg | Control (Rattus norvegicus [3]): 66% |
| 2310 nM | 0.05 nM |  | CSCC[C@H](NC(=O)[C@H](Cc1ccc(OS(=O)(=O)O)cc1)NC(C)=O)C(=O)NCC(=O)N[C@@H](Cc1c[nH]c2ccccc12)C(=O)N[C@@H](CCSC)C(=O)N1CSC(C)(C)[C@H]1C(=O)N[C@@H](Cc1ccccc1)C(N)=O [listing 1 of 2 here] |  |  |
|  |  |  | CSCC[C@H](NC(=O)[C@H](Cc1ccc(OS(=O)(=O)O)cc1)NC(C)=O)C(=O)NCC(=O)N[C@@H](Cc1c[nH]c2ccccc12)C(=O)N[C@@H](CCSC)C(=O)N1CSC(C)(C)[C@H]1C(=O)N[C@@H](Cc1ccccc1)C(N)=O [listing 2 of 2 here] | 0.0044 mg/kg |  |
|  |  | 0.05 nM | Cc1ccccc1NC(=O)NCCCC[C@H](NC(=O)[C@H](Cc1c[nH]c2ccccc12)NC(=O)OC(C)(C)C)C(=O)N[C@@H](CC(=O)O)C(=O)N(C)[C@@H](Cc1ccccc1)C(N)=O (Boc-WK([CO-NH(2-Me-phenyl)])D[NMeF]-NH2) |  |  |
|  |  | 59 nM | Cc1ccccc1NC(=O)NCCCC[C@H](NC(=O)[C@H](Cc1c[nH]c2ccccc12)NC(=O)OC(C)(C)C)C(=O)N1CSC(C)(C)[C@H]1C(=O)NC(Cc1ccccc1)C(N)=O (stereo not given in full) (Boc-WK([CO-NH(2-Me-phenyl)])[Thz(5,5-Me2)][ξF]-NH2) |  | ED50 (Rattus norvegicus [6]): 0.085 mg/kg |
